ChEMBL document CHEMBL5352501, “Catalytic Degraders Effectively Address Kinase Site Mutations in EML4-ALK Oncogenic Fusions” (J Med Chem, 2023)
Converted amounts (≈) assume the structure as drawn. The source made the active and inactive calls. No cut-off for these calls is given here.

Experiments:
[1] = target: Protein cereblon/ALK tyrosine kinase receptor/Echinoderm microtubule-associated protein-like 4 (Homo sapiens, UniProt Q9UM73+Q9HC35+Q96SW2); test: PROTAC activity at human CRBN/HiBit-tagged wild type human EML4-ALK variant 3b expressed in mouse BaF3 cells assessed as induction of EML4-ALK variant 3b fusion protein degradation incubated for 4 hrs by Nano-Glo HiBiT assay; type: cell-based
Sequence of Protein cereblon/ALK tyrosine kinase receptor/Echinoderm microtubule-associated protein-like 4 (Homo sapiens, UniProt Q9UM73+Q9HC35+Q96SW2) (Q96SW2 whole entry, stated change not applied, the tested form may be a part): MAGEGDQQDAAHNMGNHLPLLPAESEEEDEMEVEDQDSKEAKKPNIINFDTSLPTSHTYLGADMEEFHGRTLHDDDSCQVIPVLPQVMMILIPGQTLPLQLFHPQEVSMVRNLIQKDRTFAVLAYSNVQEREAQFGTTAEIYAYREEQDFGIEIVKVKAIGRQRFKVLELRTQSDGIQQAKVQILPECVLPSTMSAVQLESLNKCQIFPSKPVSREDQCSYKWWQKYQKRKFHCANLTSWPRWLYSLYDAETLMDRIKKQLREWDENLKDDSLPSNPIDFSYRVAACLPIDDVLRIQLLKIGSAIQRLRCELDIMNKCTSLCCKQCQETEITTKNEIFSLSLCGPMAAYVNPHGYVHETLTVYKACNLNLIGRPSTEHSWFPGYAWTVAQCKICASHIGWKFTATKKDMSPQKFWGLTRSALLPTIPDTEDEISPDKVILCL
Sequence of Protein cereblon/ALK tyrosine kinase receptor/Echinoderm microtubule-associated protein-like 4 (Homo sapiens, UniProt Q9UM73+Q9HC35+Q96SW2) (Q9HC35 whole entry, stated change not applied, the tested form may be a part): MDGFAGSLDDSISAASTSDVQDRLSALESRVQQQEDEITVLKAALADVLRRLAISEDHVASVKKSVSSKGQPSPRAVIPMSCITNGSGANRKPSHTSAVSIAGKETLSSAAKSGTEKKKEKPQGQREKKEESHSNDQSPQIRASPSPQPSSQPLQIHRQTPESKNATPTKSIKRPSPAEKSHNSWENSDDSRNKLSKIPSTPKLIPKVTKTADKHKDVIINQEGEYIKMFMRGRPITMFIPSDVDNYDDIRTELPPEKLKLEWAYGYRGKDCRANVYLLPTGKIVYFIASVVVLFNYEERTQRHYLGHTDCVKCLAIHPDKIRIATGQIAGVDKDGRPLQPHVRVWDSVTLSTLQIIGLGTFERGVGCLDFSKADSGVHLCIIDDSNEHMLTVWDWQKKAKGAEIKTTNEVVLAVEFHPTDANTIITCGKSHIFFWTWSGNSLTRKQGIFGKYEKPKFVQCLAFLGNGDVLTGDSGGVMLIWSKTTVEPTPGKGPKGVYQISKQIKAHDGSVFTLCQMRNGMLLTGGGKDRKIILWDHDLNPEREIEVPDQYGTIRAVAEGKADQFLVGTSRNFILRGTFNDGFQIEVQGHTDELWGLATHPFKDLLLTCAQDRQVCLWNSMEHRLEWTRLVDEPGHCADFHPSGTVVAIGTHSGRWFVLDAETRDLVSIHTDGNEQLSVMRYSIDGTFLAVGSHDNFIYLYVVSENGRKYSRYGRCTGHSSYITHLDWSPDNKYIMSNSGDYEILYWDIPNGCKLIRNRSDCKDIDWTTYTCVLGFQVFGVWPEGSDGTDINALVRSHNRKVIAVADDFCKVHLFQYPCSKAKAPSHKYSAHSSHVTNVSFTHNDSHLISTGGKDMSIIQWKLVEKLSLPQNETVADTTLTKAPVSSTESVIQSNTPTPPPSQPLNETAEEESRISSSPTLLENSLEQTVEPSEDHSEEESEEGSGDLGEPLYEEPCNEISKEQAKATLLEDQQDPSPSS
Sequence of Protein cereblon/ALK tyrosine kinase receptor/Echinoderm microtubule-associated protein-like 4 (Homo sapiens, UniProt Q9UM73+Q9HC35+Q96SW2) (Q9UM73 19-1620 limits assumed, stated change not applied): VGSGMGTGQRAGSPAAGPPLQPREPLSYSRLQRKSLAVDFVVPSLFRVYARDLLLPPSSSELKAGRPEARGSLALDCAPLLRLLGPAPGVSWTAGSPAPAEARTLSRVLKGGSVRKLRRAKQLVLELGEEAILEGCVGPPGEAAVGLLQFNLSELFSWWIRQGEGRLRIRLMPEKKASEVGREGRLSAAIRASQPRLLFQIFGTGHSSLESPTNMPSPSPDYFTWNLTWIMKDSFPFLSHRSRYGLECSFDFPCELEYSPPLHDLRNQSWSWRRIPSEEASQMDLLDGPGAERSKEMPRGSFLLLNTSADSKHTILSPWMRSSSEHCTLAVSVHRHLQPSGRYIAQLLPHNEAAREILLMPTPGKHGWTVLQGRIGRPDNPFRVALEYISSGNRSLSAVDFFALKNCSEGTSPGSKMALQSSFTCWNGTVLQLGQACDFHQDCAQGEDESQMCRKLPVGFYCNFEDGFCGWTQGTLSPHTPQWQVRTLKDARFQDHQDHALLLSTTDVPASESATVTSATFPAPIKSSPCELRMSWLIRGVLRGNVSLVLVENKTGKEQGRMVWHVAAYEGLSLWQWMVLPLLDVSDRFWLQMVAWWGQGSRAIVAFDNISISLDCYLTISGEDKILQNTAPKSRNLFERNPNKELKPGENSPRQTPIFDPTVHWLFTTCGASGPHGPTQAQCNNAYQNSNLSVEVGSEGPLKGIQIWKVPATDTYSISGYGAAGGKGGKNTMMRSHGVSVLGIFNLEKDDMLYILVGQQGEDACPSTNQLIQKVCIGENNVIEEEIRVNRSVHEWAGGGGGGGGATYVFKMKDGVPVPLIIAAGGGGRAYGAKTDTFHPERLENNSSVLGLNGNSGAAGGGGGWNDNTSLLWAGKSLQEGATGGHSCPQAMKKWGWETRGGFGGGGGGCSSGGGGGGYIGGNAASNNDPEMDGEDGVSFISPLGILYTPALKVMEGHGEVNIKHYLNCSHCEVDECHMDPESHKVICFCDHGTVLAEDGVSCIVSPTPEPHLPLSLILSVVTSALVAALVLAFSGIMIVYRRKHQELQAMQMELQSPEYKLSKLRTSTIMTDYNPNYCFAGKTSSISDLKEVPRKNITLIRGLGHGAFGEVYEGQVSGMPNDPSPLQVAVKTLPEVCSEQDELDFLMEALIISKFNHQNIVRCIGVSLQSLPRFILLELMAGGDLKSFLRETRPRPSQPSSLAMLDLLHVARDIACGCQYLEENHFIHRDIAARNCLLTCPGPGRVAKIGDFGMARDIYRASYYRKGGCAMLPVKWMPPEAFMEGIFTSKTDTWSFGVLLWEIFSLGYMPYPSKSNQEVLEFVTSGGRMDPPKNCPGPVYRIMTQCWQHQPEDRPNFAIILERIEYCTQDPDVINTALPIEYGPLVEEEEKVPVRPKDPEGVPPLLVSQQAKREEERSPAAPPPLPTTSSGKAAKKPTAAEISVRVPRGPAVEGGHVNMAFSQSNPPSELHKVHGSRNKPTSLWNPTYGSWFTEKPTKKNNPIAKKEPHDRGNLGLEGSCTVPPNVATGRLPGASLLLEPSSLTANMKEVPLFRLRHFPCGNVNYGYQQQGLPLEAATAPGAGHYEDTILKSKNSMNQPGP

[2] = tested on: Protein cereblon/ALK tyrosine kinase receptor/Echinoderm microtubule-associated protein-like 4 (Homo sapiens), Q9UM73+Q9HC35+Q96SW2 [UNDEFINED MUTATION]; test: PROTAC activity at human CRBN/HiBit-tagged EML4-ALK variant 3b G1202R mutant expressed in mouse BaF3 cells assessed as induction of EML4-ALK variant 3b fusion protein degradation at 2 uM incubated for 4 hrs by Nano-Glo HiBiT assay relative to control; type: cell-based
Outline: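 Ba/F3 cells stably expressing humanized CRBN and HiBiT-tagged EML4-ALK v3 (WT or mutant) were treated for 4 h. Remaining fusion protein was quantified by HiBiT bioluminescence relative to control.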

[3] = target: ALK tyrosine kinase receptor (Homo sapiens, UniProt Q9UM73); test: Inhibition of N-terminal flag-tagged NanoLuc fused ALK kinase domain (1072 to 1410 residues) (unknown origin) expressed in mouse BaF3 cells assessed as reduction in BRET signal incubated for 2 hrs in presence of CPD-1571 tracer by NanoBRET assay; type: cell-based
Sequence of ALK tyrosine kinase receptor (Q9UM73 whole entry, the tested form may be a part): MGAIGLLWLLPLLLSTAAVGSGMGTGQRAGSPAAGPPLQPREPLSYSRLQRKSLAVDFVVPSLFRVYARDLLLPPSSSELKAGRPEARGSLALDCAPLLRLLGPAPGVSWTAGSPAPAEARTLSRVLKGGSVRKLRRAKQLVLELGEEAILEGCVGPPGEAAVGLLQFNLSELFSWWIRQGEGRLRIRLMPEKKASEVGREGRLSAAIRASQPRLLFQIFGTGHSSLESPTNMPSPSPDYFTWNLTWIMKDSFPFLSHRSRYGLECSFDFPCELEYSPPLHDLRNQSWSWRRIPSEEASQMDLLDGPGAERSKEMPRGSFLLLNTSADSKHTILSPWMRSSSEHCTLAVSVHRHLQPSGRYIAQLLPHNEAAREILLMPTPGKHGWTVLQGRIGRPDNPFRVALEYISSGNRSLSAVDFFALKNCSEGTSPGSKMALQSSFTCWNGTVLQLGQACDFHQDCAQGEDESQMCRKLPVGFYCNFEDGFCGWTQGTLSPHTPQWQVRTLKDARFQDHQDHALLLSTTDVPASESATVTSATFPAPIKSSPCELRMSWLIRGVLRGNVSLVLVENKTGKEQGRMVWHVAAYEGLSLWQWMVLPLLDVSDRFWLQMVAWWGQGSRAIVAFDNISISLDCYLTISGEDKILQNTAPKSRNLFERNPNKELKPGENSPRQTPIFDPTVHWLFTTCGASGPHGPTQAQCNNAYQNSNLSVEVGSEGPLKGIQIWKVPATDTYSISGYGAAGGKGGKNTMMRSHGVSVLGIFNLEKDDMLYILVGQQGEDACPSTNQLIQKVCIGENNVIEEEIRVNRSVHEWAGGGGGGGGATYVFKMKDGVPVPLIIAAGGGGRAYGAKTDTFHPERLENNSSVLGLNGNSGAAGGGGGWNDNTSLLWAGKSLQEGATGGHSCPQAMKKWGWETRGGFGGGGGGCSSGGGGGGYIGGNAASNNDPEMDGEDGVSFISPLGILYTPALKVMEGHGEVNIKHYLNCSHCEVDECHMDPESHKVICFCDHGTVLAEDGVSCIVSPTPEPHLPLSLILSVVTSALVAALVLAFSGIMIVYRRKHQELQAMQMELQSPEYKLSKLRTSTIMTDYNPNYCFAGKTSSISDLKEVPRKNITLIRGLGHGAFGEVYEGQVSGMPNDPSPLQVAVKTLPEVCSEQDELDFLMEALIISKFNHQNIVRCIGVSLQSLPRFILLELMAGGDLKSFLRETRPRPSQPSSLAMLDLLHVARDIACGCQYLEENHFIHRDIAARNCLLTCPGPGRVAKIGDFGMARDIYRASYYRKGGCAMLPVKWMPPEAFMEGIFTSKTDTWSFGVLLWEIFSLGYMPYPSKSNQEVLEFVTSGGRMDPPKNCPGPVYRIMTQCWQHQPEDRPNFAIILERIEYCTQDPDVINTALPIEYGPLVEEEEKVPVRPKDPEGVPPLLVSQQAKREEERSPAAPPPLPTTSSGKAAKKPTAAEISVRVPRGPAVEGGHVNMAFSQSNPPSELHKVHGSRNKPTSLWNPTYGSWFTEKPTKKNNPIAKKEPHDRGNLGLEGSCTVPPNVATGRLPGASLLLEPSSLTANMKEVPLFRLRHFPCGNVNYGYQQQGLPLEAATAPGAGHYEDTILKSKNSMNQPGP

HepG2 [4] = test: Induction of phospholipidosis in human HepG2 cells assessed as […] incubated for 48 hrs by Hoechst 33342 staining based imaging analysis; type: toxicity, cell-based; settings: hepg2, 48 h
BaF3 [5] = test: Antiproliferative activity against mouse Ba/F3 cells stably expressing HiBiT-tagged EML4-ALK variant 3 C1156Y mutant assessed as cell growth inhibition incubated for 72 hrs by CellTiter-Glo assay; type: functional
Outline: (§1)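 Ba/F3 cells stably expressing HiBiT-tagged EML4-ALK v3 (wild type or the named kinase-site mutant) were treated with compound for 72 h. Growth inhibition was reported as log GI50.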

HepG2 [6] = test: Cytotoxicity against human HepG2 cells assessed as reduction in cell viability incubated for 48 hrs by Hoechst 33342 staining based imaging analysis; type: toxicity; settings: hepg2, 48 h
BaF3 [7] = test: Antiproliferative activity against mouse Ba/F3 cells stably expressing HiBiT-tagged wild type EML4-ALK variant 3 assessed as cell growth inhibition incubated for 72 hrs by CellTiter-Glo assay; type: functional; outline: as §1
BaF3 [8] = type: functional; settings: Mus musculus, time 72 hrs
BaF3 [9] = test: Antiproliferative activity against mouse Ba/F3 cells stably expressing HiBiT-tagged EML4-ALK variant 3 G1202R mutant assessed as cell growth inhibition incubated for 72 hrs by CellTiter-Glo assay; type: functional; outline: as §1
BaF3 [10] = type: functional; settings: Mus musculus, time 72 hrs; remark: listed apart in the source
Erythrocyte [11] = test: Hemolytic activity in human RBC assessed as hemolysis incubated for 45 mins by absorbance based microplate reader analysis; type: toxicity, cell-based; settings: 0.75 h
[12] = Solubility of the compound in FeSSIF at pH 5.0 incubated for 24 hrs under shaking condition by UPLC-UV/HPLC-UV analysis; type: physicochemical
[13] = Oral bioavailability in C57BL/J6 mouse at 10 mg/kg and measured upto 24 hrs by LC-MS/MS analysis; type: ADME, organism-based; settings: in vivo
Outline: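 Mouse PK was run with both oral and intravenous dosing, with 10 mg/kg as the study dose. Oral bioavailability was derived from comparing the two routes.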

[14] = Microsomal stability in human liver microsomes assessed as intrinsic clearance at 1 uM and measured upto 60 mins in presence of NADPH by LC-MS/MSC analysis; type: ADME, Microsome; settings: read-out: CLH
Erythrocyte [15] = test: Hemolytic activity in mouse RBC assessed as hemolysis incubated for 45 mins by absorbance based microplate reader analysis; type: toxicity, cell-based; settings: 0.75 h
[16] = target: Protein-tyrosine kinase 2-beta (Homo sapiens) (UniProt Q14289); test: Induction of PTK2B degradation in human MOLT-4 cells incubated for 6 hrs by MS based proteomics analysis; type: cell-based
[17] = target: Tyrosine-protein kinase Fer (Homo sapiens) (UniProt P16591); test: Induction of FER degradation in human MOLT-4 cells incubated for 6 hrs by MS based proteomics analysis; type: cell-based
[18] = target: T1, Serine/threonine-protein kinase ULK1 (Homo sapiens) (UniProt O75385); test: Induction of ULK1 degradation in human MOLT-4 cells incubated for 6 hrs by MS based proteomics analysis; type: cell-based
T1 sequence (whole entry): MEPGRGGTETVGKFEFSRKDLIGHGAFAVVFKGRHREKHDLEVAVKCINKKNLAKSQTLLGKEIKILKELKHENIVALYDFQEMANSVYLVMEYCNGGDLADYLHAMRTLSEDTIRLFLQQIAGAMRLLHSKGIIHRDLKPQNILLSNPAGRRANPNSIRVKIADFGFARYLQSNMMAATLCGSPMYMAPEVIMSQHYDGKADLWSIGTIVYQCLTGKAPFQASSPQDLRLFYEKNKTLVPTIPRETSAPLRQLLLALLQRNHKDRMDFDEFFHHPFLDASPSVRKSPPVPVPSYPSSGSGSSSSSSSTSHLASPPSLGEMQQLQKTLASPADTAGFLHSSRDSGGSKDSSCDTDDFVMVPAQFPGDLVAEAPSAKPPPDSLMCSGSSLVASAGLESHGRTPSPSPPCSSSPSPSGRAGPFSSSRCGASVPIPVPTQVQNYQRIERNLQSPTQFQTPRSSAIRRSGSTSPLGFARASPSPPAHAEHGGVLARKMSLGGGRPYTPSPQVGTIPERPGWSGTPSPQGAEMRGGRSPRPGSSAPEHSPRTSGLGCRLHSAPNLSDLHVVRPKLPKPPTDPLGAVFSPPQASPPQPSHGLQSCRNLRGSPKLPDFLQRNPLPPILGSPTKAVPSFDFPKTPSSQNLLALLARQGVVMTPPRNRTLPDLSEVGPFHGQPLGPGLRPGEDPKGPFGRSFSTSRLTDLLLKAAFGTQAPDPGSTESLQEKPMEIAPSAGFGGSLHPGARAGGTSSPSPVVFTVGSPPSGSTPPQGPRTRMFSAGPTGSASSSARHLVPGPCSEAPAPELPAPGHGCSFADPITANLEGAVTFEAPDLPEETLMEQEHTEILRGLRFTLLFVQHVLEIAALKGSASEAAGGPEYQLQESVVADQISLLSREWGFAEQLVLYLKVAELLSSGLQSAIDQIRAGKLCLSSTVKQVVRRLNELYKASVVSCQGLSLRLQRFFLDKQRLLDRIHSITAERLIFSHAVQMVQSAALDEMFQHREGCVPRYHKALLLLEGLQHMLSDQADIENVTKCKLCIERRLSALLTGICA

[19] = target: T2, Aurora kinase A (Homo sapiens) (UniProt O14965); test: Induction of AURKA degradation in human MOLT-4 cells incubated for 6 hrs by MS based proteomics analysis; type: cell-based
T2 sequence (whole entry): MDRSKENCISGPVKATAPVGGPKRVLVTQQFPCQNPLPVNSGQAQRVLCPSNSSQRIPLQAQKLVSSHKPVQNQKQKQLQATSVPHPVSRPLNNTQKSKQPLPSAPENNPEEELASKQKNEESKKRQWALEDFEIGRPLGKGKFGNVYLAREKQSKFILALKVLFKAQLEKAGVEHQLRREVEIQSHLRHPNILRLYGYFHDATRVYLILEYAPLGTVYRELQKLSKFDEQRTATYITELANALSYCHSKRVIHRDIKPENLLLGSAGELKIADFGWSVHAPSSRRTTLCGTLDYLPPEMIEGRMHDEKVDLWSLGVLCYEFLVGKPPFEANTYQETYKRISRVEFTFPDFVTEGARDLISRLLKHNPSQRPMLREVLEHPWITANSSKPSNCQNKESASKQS

[20] = target: Protein cereblon/ALK tyrosine kinase receptor/Echinoderm microtubule-associated protein-like 4 (Homo sapiens, UniProt Q9UM73+Q9HC35+Q96SW2, G1202R); test: PROTAC activity at human CRBN/EML4-ALK variant 3b G1202R mutant expressed in mouse BaF3 cells assessed as induction of EML4-ALK fusion protein degradation incubated for 4 hrs by Nano-Glo HiBiT assay; type: cell-based
[21] = target: Ribosomal protein S6 kinase alpha-1 (Homo sapiens) (UniProt Q15418); test: Induction of RSK1 degradation in human MOLT-4 cells incubated for 6 hrs by MS based proteomics analysis; type: cell-based
BaF3 [22] = type: functional; settings: Mus musculus, BaF3, 336 h, route po, time 14 day, read-out: TGI
Mus musculus [23] = type: functional, organism-based; settings: BALB/c, BaF3, dose 10.0 mg/kg, route po, time 14.0 day
[24] = Plasma protein binding in mouse; type: ADME, cell-free
[25] = Plasma protein binding in human; type: ADME, cell-free
Mus musculus [26] = type: functional, organism-based; settings: BALB/c, BaF3, dose 10.0 mg/kg, route po, time 14.0 day; remark: listed apart in the source

GI50 (BaF3 [5])	GI50 (BaF3 [7])	GI50 (BaF3 [8]; read-out: pGI50 (converted))	GI50 (BaF3 [9])	GI50 (BaF3 [10])	SMILES	Activity (Erythrocyte [11])	F [13]	microsomal CLint at 1 µM [14]	Activity (Erythrocyte [15])	also measured
316 nM	200 nM	501 nM	2000 nM	158 nM	Cc1cc(Nc2ncc(Cl)c(Nc3ccccc3S(=O)(=O)C(C)C)n2)c(OC(C)C)cc1C1CCNCC1 [CERITINIB]					Activity (HepG2 [4]): Non-Toxic; Activity (HepG2 [6]): Non-Toxic
39.8 nM	15.8 nM	126 nM	126 nM	15.8 nM	COc1cc(C2CCN(CC3CN(c4ccc5c(c4)C(=O)N(C4CCC(=O)N(C)C4=O)C5=O)C3)CC2)c(C)cc1Nc1ncc(Cl)c(Nc2ccccc2S(=O)(=O)C(C)C)n1 (stereo unspecified)					

The remaining lines, values behind:

SMILES	GI50 (BaF3 [5])	GI50 (BaF3 [7])	GI50 (BaF3 [8]; read-out: pGI50 (converted))	GI50 (BaF3 [9])	GI50 (BaF3 [10])	Activity (Erythrocyte [11])	F [13]	microsomal CLint at 1 µM [14]	Activity (Erythrocyte [15])	also measured
Cc1cc(Nc2ncc(Cl)c(Nc3ccccc3S(=O)(=O)C(C)C)n2)c(OC(C)C)cc1C1CCN(CCOCCOCCNC(=O)CNc2cccc3c2C(=O)N(C2CCC(=O)NC2=O)C3=O)CC1 (stereo unspecified)										DC50 [1]: 289 nM; Activity [2]: < 50%; IC50 [3]: 971 nM
COc1cc(CCNCCCCCC#Cc2cccc3c2CN(C2CCC(=O)NC2=O)C3=O)c(C)cc1Nc1ncc(Cl)c(Nc2ccccc2S(=O)(=O)C(C)C)n1 (stereo unspecified)						Toxic	0.2%	39 µL/min/mg	Toxic	solubility thermodynamic at 24 h [12]: 686 µM (≈ 567 µg/mL)
COc1cc(C2CCN(CCCC#Cc3cccc4c3CN(C3CCC(=O)NC3=O)C4=O)CC2)c(C)cc1Nc1ncc(Cl)c(Nc2ccccc2S(=O)(=O)C(C)C)n1 (stereo unspecified)						Non-Toxic	9%	10.5 µL/min/mg	Non-Toxic	Activity [16]: Active; Activity [17]: Active; DC50 [1]: 6.6 nM; Activity [18]: Active; IC50 [3]: 542 nM; Activity [19]: Active; DC50 [20]: 43 nM; Activity [21]: Active
COc1cc(C2CCN(CC3CN(c4ccc5c(c4)CN(C4CCC(=O)NC4=O)C5=O)C3)CC2)c(C)cc1Nc1ncc(Cl)c(Nc2ccccc2S(=O)(=O)C(C)C)n1 (stereo unspecified)								25.2 µL/min/mg		
C[C@@H](Oc1cc(-c2cnn(C3CCNCC3)c2)cnc1N)c1c(Cl)ccc(F)c1Cl [CRIZOTINIB]	2000 nM	1000 nM	2000 nM	2000 nM	2000 nM					
COc1cc(C2CCN(CC3CN(c4ccc5c(c4)C(=O)N(C4CCC(=O)NC4=O)C5=O)C3)CC2)c(C)cc1Nc1ncc(Cl)c(Nc2ccccc2S(=O)(=O)C(C)C)n1 (stereo unspecified)	19.9 nM	3.16 nM	10 nM	19.9 nM	3.16 nM	Non-Toxic	28%	8 µL/min/mg	Non-Toxic	Activity (HepG2 [4]): Toxic; inhibition in vivo at 10 mg/kg (BaF3 [22]): 33%; Activity (HepG2 [6]): Toxic; solubility thermodynamic at 24 h [12]: 122 µM (≈ 104 µg/mL); GI50 (BaF3 [8]; read-out: GI50): 10 nM; Activity (Mus musculus [23]): Active; PPB [24]: > 99.9%; PPB [25]: > 99.9%; Activity (Mus musculus [26]): Active
